The text below walks through data of publication PMC6071920 (MedChemComm, 2016).

Series [1] addresses TSPO. Conditions: read-out: Ki for the TSPO; cited from earlier work.
In series [2] the test system is TSPO A147T. Type of series: binding, human. Conditions: fold discrimination (loss of affinity at TSPO A147T versus TSPO WT).
The target in series [3] is TSPO WT (Homo sapiens, UniProt P30536, T147A). Type of series: binding. Conditions: 3b versus 3a; 4b versus 4a.
Series [4] concerns the target TSPO A147T (Homo sapiens, UniProt P30536). The format is binding.
Series [5] has as its system TSPO WT over-expressing 293T cells. The experiment in a line: Proliferation. Type of series: cell-based, human. Conditions: 48 h, BrdU ELISA. The method, boiled down:
(§1)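 Clonally selected 293T cells, lentivirally transduced with human TSPO WT or A147T, puromycin-selected, grown in DMEM with 10% FBS, 100 U ml−1 penicillin/streptomycin and 2 mM glutamine. BrdU labelled at 37 °C for 4 h, then detected by BrdU ELISA. Stopped with 1 M sulfuric acid and read at 450 nm. Normalised to vehicle controls; one-way ANOVA with Dunnett's test.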
(Dividing cells build labelled thymidine or BrdU into new DNA.)

For series [6], the system named is TSPO A147T over-expressing 293T cells. The experiment in a line: Proliferation. The conditions noted are these: 48 h, BrdU ELISA. The format is cell-based, human. In a few lines:
as §1

The test system of series [7] is TSPO. Conditions: cited from earlier work; for Fold reduction of affinity in LABs compared to HABs: brain tissue or lymphocytes.
Series [8] addresses rat TSPO. Conditions: read-out: Affinity commonly reported at the rat TSPO; cited from earlier work.
The conditions of series [9]: cited from earlier work.

Several values for one entry are separate records, joined by “and”; a condition that tells them apart may be missing. Identical values can stand only once. Like-named read-outs stand apart in the source and are kept apart here.

Sequence of TSPO A147T (Homo sapiens, UniProt P30536) (P30536 whole entry, stated change not applied): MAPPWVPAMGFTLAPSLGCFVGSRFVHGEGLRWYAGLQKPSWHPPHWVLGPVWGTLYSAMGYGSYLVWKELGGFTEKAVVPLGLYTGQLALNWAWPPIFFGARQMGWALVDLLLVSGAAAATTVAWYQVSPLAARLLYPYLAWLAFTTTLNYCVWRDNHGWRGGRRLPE
Sequence of TSPO WT (P30536 whole entry T147A): as the sequence (P30536 whole entry, stated change not applied) above, with T147A counted along it

As to `NC(=O)c1nc(-c2ccccc2)c2ccccc2n1` [4-phenyl quinazoline-2-carboxamide], in [1], the Ki was 0.5 nM.

Turning to `CCN(CC)C(=O)Cn1c2ccccc2c2ccccc21` [Compound 3a, 2-(9H-Carbazol-9-yl)-N,N-diethylacetamide], the “TSPO A147T Ki/TSPO WT Ki” value in [2] came out at 6.

Turning to `CCN(Cc1ccccc1)C(=O)Cn1c2ccccc2c2ccccc21` [Compound 3b, N-Benzyl-2-(9H-carbazol-9-yl)-N-ethylacetamide], in [3], the “Fold lower affinity at TSPO WT than the N,N-diethylamide analogue” value is listed as 3 ×. In addition, the “Fold reduction in TSPO A147T affinity compared to 3a” value in [4] (3b versus 3a) worked out at 2.6 ×. The “Effect on proliferation at 100 μM, TSPO WT cells” value in [5] is given as “did not significantly affect proliferation”. Also, the “Effect on proliferation at 100 μM, TSPO A147T cells” value in [6] is given as “did not significantly affect proliferation”.

In the case of `CCN(CC)C(=O)Cn1c2ccccc2c2cc(Br)ccc21` [Compound 4a, 2-(3-Bromo-9H-carbazole-9-yl)-N,N-diethylacetamide], the “TSPO A147T Ki/TSPO WT Ki” value in [2] is recorded as 5.

With `CCN(CC)C(=O)Cn1c2ccccc2c2cc(-c3ccccc3)ccc21` [Compound 5a, N,N-Diethyl-2-(3-phenyl-9H-carbazole-9-yl)acetamide], the “TSPO A147T Ki/TSPO WT Ki” value in series [2] was 5- to 6.

With `CCN(CC)C(=O)Cn1c2ccccc2c2cc(-c3ccc(OC)cc3)ccc21` [Compound 5c, N,N-Diethyl-2-(3-(4-methoxyphenyl)-9H-carbazole-9-yl)acetamide], the “Fold improved (higher) affinity at TSPO A147T than the comparator analogue” value in series [4] (4b versus 4a, 5c versus 3a) was 2 ×.

Consider `CCN(CC)C(=O)Cc1c(-c2ccc(OC)cc2)nn2c(C)cc(C)nc12` [DPA-713], for which the “Effect on proliferation at 100 μM, TSPO WT cells” value in [5] was “did not significantly affect proliferation”. Also, the “Effect on proliferation at 100 μM, TSPO A147T cells” value in [6] is “did not significantly affect proliferation”.

Take `COc1ccccc1CN(C(C)=O)c1cnccc1Oc1ccccc1` [PBR-28]: in [7], the “Fold reduction of affinity in LABs compared to HABs” value is listed as 55 fold.

As to `CCC(C)N(C)C(=O)c1cc2ccccc2c(-c2ccccc2Cl)n1` (centres unmarked) [PK 11195], in [8], the Ki was 0.7 to 18 nM. The In vivo bioavailability entry in series [9] is listed as “poor in vivo bioavailability”.

Regarding `CCN(Cc1ccccc1)C(=O)Cn1c(=O)n(C)c2cnc(-c3ccccc3)nc21` [XBD-173], in series [2], the “TSPO A147T Ki/TSPO WT Ki” value is 5 and 5- to 6. In series [7], the “Fold reduction of affinity in LABs compared to HABs” value is given as 13 fold. The Ki in series [7] (read-out: Affinity at LABs, LAB brain tissue) is 30.3 nM.
